Here are results for four compounds from ChEMBL document CHEMBL1157465, “Design, synthesis, and biological evaluation of novel 3-aryl-4-(1H-indole-3yl)-1,5-dihydro-2H-pyrrole-2-ones as vascular endothelial growth factor receptor (VEGF-R) inhibitors” (J Med Chem, 2008).

Experiment [1] deals with Insulin-like growth factor 1 receptor (Homo sapiens, UniProt P08069). The experiment can be described thus: Inhibition of human recombinant IGF1R. Put shortly:
(§1)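 Human kinases expressed in Sf9 cells via baculovirus as GST or His fusions and affinity purified. 33PanQinase assay in 60 mM HEPES-NaOH pH 7.5, 3 mM MgCl2, 3 mM MnCl2, 3 µM orthovanadate, 1.2 mM DTT, 1 µM [γ-33P]ATP, 1% DMSO; 30 °C, 80 min. Substrates: poly(Glu,Tyr) 4:1 for ERBB2, IGF1-R and SRC; poly(Ala,Glu,Lys,Tyr) 6:2:5:1 for FLT3. IC50 from 10 concentrations by scintillation counting.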

Experiment [2] deals with Epidermal growth factor receptor (Homo sapiens, UniProt P00533). In words: Inhibition of human recombinant EGFR.
The next experiment concerns the target Ephrin type-B receptor 4 (Homo sapiens, UniProt P54760). The experiment can be described thus: Inhibition of human recombinant EPHB4. The essentials: (§2)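 Recombinant human tyrosine kinases (EPHB4, TIE2, VEGF-R2, VEGF-R3), expressed in Sf9 insect cells as GST- or His-fusions, with poly(Glu,Tyr) 4:1 as substrate. Conditions: 1 µM [γ-33P]ATP, pH 7.5 HEPES buffer with Mg/Mn, DTT and vanadate, 30 °C for 80 min, 1% DMSO. Ten concentrations were tested and IC50 came from scintillation counting of incorporated 33P.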

Experiment [3] deals with Proto-oncogene tyrosine-protein kinase Src (Homo sapiens, UniProt P12931). In words: Inhibition of human recombinant SRC. Put shortly:
as §1

The target of experiment [4] is Vascular endothelial growth factor receptor 2 (Homo sapiens, UniProt P35968). In words: Inhibition of human recombinant VEGFR2. Put shortly:
as §2

The target of experiment [5] is Vascular endothelial growth factor receptor 3 (Homo sapiens, UniProt P35916). In words: Inhibition of human recombinant VEGFR3. The essentials: as §2
Experiment [6] deals with T1, Receptor-type tyrosine-protein kinase FLT3 (Homo sapiens, UniProt P36888).
T1 sequence (P36888 whole entry): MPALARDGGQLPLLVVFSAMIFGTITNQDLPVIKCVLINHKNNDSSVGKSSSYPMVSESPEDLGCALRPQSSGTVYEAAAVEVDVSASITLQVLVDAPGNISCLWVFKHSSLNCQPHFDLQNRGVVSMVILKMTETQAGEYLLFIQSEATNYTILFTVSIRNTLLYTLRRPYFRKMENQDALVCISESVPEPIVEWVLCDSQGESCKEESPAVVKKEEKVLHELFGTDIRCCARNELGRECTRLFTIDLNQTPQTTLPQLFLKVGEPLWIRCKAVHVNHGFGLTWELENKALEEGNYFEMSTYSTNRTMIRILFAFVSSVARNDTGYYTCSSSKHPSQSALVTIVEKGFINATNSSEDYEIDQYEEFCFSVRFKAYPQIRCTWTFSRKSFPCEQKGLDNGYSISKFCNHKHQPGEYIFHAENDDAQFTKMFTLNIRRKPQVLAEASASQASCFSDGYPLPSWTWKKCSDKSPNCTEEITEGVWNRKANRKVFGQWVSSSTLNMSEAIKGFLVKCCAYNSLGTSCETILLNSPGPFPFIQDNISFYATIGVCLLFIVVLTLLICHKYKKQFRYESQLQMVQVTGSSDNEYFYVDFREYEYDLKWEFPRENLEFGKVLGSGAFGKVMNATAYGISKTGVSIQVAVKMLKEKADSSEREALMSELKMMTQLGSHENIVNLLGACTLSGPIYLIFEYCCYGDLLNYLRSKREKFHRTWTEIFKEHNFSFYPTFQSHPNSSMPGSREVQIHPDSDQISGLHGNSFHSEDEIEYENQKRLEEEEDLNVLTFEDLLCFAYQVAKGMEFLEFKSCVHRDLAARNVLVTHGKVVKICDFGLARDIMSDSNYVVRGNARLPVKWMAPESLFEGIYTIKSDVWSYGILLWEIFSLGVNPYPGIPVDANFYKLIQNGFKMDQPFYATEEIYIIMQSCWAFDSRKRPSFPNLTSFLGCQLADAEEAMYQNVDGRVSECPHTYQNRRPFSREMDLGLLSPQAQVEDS
The experiment can be described thus: Inhibition of human recombinant FLT3. The essentials: as §1

The target in a further experiment is Angiopoietin-1 receptor (Homo sapiens, UniProt Q02763). The experiment can be described thus: Inhibition of human recombinant TIE2. The essentials:
as §2

The species named for experiment [7] is Homo sapiens. In words: Antiangiogenic activity in VEGF-induced HLMEC assessed as sprouts per bead at 1.3 uM after 24 hrs by sprouting assay. The class given is functional. Put shortly: (§3)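 HLMEC seeded on cytodex-3 microcarrier beads and embedded in 3D fibrinogen gel with 20 ng/mL VEGF plus compound at a final 1.3 or 2.6 µM (from 1 mM DMSO stock). Gel polymerised with 0.65 U/mL thrombin and overlaid with MCDB131, 5% FCS, 5% human serum and 200 U/mL Trasylol. Negative control: gel without growth factors. After 24 h, fixed in 1% PFA; sprouts per 50 beads counted microscopically. Triplicates per condition, n = 9 experiments.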

Experiment [8] is filed under the species Homo sapiens. The experiment can be described thus: Induction of apoptosis in HDMEC at 2.1 uM after 5 hrs. The format is functional. The essentials: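 Positive-control condition: HDMEC treated 5 h at 2.1 µM. Adherent cells plus supernatant stained for cleaved caspase-3 and analysed by FACS as percent apoptotic cells. Repeated three times.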
In experiment [9] the target is Receptor tyrosine-protein kinase erbB-2 (Homo sapiens, UniProt P04626). In words: Inhibition of human recombinant ERBB2. Put shortly: as §1
Experiment [10] addresses Casein kinase II subunit alpha (Homo sapiens, UniProt P68400). In words: Inhibition of human recombinant CK2A1. Put shortly:
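Human kinases expressed in Sf9 cells by baculovirus as GST or His fusions and affinity purified. Radiometric 33PanQinase assay: 60 mM HEPES-NaOH pH 7.5, 3 mM MgCl2, 3 mM MnCl2, 3 µM orthovanadate, 1.2 mM DTT, 1 µM [γ-33P]ATP, 50-400 ng enzyme, 1% DMSO; 30 °C, 80 min. Substrates: B-Raf-VE, MEK1 KM; CDK2/CycA, histone H1; CK2-A1, casein; COT, autophosphorylation. IC50 from 10 concentrations; 33Pi incorporation by scintillation.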

Experiment [11] is filed under the species Homo sapiens. In words: Antiangiogenic activity in VEGF-induced HLMEC assessed as number of sprouts per bead at 2.6 uM after 24 hrs by sprouting assay. The format is functional. Put shortly: as §3
For experiment [12], the species on record is Homo sapiens. The experiment can be described thus: Induction of apoptosis in HDMEC assessed as cleaved caspase 3 at 1.3 uM after 24 hrs. The format is functional. The essentials:
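HDMEC incubated 24 h with compound. Adherent cells and supernatant harvested together, stained with an antibody to cleaved caspase-3, and analysed by FACS as percent apoptotic cells. Three independent repeats.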

Sequence of Proto-oncogene tyrosine-protein kinase Src (P12931 2-536 limits assumed): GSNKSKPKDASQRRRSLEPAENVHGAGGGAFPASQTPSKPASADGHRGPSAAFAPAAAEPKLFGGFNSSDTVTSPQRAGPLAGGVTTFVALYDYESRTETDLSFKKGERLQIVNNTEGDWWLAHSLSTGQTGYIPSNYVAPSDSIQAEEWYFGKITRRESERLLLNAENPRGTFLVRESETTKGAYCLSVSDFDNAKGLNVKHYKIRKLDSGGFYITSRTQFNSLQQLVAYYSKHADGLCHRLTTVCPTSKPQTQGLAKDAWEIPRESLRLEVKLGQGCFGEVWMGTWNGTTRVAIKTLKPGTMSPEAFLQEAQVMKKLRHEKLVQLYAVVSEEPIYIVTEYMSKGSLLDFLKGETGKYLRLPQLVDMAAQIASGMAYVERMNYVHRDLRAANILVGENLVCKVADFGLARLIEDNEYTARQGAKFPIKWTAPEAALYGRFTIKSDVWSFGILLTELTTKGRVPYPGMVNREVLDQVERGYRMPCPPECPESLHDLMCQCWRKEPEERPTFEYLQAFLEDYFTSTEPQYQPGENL
Sequence of Vascular endothelial growth factor receptor 2 (P35968 whole entry): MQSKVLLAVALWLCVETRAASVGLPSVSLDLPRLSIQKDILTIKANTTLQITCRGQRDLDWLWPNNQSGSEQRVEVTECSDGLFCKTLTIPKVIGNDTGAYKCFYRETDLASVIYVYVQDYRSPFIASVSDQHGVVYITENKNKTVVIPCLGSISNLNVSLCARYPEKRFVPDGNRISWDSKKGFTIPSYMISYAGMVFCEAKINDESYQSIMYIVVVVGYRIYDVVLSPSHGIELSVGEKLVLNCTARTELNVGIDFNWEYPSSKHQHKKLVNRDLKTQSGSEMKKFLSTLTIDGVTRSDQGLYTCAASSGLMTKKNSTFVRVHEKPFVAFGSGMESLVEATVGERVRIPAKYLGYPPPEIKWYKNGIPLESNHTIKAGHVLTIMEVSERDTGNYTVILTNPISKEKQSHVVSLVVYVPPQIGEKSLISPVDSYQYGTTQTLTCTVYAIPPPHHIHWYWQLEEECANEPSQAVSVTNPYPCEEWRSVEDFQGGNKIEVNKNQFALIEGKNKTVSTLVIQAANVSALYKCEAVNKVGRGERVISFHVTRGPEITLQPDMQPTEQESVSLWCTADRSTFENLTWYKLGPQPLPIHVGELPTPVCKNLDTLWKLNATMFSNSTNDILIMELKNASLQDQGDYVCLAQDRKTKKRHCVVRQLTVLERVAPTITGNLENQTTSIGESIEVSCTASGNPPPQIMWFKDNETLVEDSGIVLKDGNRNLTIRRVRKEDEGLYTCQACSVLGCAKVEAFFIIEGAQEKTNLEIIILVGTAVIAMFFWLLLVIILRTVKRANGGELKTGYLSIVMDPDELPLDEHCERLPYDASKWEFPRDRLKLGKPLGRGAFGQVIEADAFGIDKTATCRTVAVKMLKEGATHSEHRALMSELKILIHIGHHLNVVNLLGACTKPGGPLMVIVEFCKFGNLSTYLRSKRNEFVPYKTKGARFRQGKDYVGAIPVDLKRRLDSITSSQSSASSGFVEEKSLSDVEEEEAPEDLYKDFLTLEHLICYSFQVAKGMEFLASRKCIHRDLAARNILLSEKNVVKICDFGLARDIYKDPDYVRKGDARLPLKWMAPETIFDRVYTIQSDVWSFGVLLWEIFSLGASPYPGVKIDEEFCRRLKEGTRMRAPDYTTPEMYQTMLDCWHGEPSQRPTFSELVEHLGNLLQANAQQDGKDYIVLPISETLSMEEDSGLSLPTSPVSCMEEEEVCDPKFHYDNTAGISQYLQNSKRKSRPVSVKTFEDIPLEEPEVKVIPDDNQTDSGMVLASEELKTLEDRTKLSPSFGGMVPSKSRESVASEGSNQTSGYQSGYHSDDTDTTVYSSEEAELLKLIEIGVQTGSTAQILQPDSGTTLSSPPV
Sequence of Angiopoietin-1 receptor (Q02763 whole entry): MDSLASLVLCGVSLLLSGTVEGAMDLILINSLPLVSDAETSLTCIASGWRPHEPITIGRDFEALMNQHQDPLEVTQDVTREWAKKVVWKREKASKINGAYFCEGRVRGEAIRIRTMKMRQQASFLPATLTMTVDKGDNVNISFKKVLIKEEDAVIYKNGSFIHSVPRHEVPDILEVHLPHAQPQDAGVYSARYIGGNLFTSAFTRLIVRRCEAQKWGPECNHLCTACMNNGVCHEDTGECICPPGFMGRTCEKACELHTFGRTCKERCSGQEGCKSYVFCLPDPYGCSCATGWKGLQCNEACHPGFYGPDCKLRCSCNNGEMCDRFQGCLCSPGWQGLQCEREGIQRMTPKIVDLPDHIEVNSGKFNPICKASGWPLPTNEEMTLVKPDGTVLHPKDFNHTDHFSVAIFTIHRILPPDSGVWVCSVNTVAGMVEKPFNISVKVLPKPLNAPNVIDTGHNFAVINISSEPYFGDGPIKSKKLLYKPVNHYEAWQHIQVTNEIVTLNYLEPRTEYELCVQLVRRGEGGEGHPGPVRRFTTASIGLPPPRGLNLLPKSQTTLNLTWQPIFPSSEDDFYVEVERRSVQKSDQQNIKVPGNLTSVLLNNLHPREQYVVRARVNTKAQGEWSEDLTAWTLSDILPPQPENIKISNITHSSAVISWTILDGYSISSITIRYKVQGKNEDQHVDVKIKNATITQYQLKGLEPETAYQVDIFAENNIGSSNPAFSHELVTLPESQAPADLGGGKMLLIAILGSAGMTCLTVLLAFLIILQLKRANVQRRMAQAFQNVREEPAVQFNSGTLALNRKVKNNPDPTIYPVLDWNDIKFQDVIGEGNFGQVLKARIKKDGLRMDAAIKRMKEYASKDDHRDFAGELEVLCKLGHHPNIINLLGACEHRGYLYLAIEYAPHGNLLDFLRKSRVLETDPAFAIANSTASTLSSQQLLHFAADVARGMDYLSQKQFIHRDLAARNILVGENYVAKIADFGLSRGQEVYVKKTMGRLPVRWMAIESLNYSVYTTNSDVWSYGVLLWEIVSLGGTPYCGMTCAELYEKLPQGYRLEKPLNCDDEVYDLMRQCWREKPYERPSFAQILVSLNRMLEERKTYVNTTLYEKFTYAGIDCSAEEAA
Sequence of Insulin-like growth factor 1 receptor (P08069 31-736 limits assumed): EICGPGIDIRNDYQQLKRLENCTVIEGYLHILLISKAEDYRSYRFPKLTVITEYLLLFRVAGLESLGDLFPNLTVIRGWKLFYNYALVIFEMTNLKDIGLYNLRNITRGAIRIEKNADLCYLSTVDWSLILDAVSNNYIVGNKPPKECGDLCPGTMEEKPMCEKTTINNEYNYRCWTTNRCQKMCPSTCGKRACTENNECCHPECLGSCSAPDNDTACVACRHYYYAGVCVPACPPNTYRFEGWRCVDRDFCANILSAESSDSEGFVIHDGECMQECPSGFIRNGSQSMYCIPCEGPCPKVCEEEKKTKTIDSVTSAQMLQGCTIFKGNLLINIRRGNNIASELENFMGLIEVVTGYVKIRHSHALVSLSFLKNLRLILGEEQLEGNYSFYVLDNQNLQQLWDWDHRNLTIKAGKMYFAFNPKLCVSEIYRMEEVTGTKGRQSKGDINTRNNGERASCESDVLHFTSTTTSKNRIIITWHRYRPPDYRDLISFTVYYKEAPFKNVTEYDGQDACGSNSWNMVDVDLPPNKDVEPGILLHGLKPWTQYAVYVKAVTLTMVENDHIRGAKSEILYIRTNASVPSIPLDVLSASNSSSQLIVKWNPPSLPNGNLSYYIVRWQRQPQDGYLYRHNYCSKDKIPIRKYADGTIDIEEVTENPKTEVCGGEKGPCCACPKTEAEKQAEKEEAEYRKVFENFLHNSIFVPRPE
Sequence of Insulin-like growth factor 1 receptor (P08069 741-1367 limits assumed): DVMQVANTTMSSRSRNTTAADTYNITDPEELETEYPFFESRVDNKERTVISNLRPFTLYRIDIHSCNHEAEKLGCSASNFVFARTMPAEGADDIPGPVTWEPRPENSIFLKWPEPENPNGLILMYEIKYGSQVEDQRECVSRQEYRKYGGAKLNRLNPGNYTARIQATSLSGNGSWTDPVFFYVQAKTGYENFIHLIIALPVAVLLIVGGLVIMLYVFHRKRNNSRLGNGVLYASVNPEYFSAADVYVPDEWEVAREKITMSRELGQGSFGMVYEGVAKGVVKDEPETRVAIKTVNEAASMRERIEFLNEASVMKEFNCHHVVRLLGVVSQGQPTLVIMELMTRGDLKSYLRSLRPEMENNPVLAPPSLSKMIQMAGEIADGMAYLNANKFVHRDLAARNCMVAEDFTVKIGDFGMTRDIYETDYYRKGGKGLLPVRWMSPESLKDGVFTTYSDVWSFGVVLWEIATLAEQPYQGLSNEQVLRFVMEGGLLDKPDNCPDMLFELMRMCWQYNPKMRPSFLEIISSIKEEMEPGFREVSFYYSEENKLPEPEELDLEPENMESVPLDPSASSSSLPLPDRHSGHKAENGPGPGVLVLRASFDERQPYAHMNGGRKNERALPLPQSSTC
Sequence of Casein kinase II subunit alpha (P68400 whole entry, the tested form may be a part): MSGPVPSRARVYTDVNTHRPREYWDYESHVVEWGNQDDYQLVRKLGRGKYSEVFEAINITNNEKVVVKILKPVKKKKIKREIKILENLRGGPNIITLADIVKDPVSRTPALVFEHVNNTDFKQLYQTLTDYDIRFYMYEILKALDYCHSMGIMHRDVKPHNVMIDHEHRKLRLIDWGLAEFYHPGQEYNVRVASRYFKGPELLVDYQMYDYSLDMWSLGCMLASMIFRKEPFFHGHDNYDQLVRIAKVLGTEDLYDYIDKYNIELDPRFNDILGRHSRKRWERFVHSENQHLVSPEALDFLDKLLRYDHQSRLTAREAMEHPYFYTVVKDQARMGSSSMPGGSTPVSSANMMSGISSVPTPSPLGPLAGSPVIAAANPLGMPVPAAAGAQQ

The term IC50 denotes the concentration that inhibits the measured activity by half. For orientation: inhibition means the percentage by which the read-out fell short of the control. Regarding `COc1cc(C2=C(c3cn(COCC[Si](C)(C)C)c4ccccc34)CNC2=O)cc(OC)c1OC`, the concentration for half-maximal inhibition (IC50) stood at 8.7 µM in experiment [1]; 22 µM in experiment [2]; 44 µM on Ephrin type-B receptor 4; 4.5 µM in [3]; 3.1 µM in experiment [4]; 5.6 µM in experiment [5]. Moreover, the half-maximal inhibitory concentration (IC50) was found to be 34 µM in experiment [6] and 26 µM at Angiopoietin-1 receptor. For the same compound, the inhibition in the experiment listed under Homo sapiens [7] amounted to 30%.
In the experiment filed under Homo sapiens [8], `CN[C@@H]1C[C@H]2O[C@@](C)([C@@H]1OC)n1c3ccccc3c3c4c(c5c6ccccc6n2c5c31)C(=O)NC4` gave an Activity of 63.9%.
In the case of `COc1cc(C2=C(c3cn(COCc4ccccc4)c4ccccc34)CNC2=O)cc(OC)c1OC`, the concentration for half-maximal inhibition (IC50) in [1] stood at 18 µM; in experiment [9], 36 µM; in experiment [3], 9.1 µM; in experiment [4] it was 1.6 µM; in experiment [5], 1.7 µM; in experiment [6] it was 36 µM. Further, the 50% inhibitory concentration (IC50) on Angiopoietin-1 receptor is 11 µM; in [10], greater than 50 µM.
For the compound `COc1cc(C2=C(c3c[nH]c4ccccc34)C(=O)NC2=O)cc(OC)c1OC` [MALEIMIDE], the inhibition in the experiment listed under Homo sapiens [7] was determined as 81%. Besides, the Activity in the experiment filed under Homo sapiens [11] stood at 0.48; in the experiment filed under Homo sapiens [12] it was 22.4%.
